Data on one molecule can be found in ChEMBL document CHEMBL4393678, “Novel Tetrahydroquinazolinamines as Selective Histamine 3 Receptor Antagonists for the Treatment of Obesity” (J Med Chem, 2019).

Active and inactive are the calls of the source. No cut-off for these calls is given here. Some results are limits rather than exact numbers.

The target in data set [1] is D(1A) dopamine receptor (Homo sapiens) (UniProt P21728). As to the kind of experiment: Agonist activity at Gs-coupled D1 receptor (unknown origin) expressed in HEK293T cells assessed as inhibition of forskolin-stimulated cAMP accumulation preincubated for 10 to 15 followed by forskolin-stimulation by Glo-sensor assay. The format is functional, cell-based. (cAMP levels reflect the balance of adenylyl cyclase and phosphodiesterase activity.)

Data set [2] has as its target D(3) dopamine receptor (Homo sapiens) (UniProt P35462). Nature of the data set: Agonist activity at D3 receptor (unknown origin).
The target in data set [3] is D(1B) dopamine receptor (Homo sapiens) (UniProt P21918). As to the kind of experiment: Antagonist activity at Gs-coupled D5 receptor (unknown origin) expressed in HEK293T cells assessed as reduction in histamine-induced inhibition of forskolin-stimulated cAMP accumulation preincubated for 10 to 15 followed by histamine addition for 10 mins and subsequent forskolin-stimulation by Glo-sensor assay. The format is functional, cell-based.

For data set [4], the target named is T1, Muscarinic acetylcholine receptor M5 (Homo sapiens) (UniProt P08912).
T1 sequence (whole entry): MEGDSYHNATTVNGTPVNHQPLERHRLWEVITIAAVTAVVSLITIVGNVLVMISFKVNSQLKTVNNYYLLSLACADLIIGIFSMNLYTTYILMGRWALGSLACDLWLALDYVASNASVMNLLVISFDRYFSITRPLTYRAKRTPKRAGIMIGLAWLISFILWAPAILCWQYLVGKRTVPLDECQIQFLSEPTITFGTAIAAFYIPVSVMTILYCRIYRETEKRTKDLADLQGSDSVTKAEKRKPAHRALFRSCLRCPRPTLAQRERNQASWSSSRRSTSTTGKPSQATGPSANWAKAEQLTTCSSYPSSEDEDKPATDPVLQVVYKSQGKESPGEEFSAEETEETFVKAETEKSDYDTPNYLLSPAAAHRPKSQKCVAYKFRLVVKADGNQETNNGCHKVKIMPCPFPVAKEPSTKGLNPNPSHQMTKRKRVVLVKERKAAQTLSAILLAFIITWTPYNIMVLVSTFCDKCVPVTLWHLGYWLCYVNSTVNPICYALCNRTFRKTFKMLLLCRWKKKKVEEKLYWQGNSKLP
Nature of the data set: Antagonist activity at M5R (unknown origin) expressed in HEK293 cells harboring luc2P/NFAT-RE plasmid at 10 uM after 6 to 8 hrs by luciferase reporter gene assay. The format is cell-based. Put shortly: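 NFAT-RE luciferase assay in HEK293T cells transiently co-transfected with luc2P/NFAT-RE plasmid and receptor plasmid. Cells plated in DMEM and incubated overnight at 37 °C, 5% CO₂. Compounds and reference ligands applied for 6-8 h. Luciferase read after adding Bright-Glo substrate (1 mg/ml final).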

Data set [5] concerns the target Kappa-type opioid receptor (Homo sapiens) (UniProt P41145). As to the kind of experiment: Antagonist activity at Gi-coupled KOR (unknown origin) expressed in HEK293T cells assessed as reduction in histamine-induced inhibition of forskolin-stimulated cAMP accumulation preincubated for 10 to 15 followed by histamine addition for 10 mins and subsequent forskolin-stimulation by Glo-sensor assay. The format is functional, cell-based.

In data set [6] the target is T2, G-protein coupled bile acid receptor 1 (Homo sapiens) (UniProt Q8TDU6).
T2 sequence (whole entry): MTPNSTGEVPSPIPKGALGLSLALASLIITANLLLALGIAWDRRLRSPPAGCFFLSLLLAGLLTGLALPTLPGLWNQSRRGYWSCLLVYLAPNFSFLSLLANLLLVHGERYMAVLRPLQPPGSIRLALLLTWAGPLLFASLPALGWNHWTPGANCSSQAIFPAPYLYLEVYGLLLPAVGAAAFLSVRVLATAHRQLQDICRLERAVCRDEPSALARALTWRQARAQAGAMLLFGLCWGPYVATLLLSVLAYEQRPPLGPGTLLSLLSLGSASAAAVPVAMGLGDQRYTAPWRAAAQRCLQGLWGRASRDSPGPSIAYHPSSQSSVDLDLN
Nature of the data set: Antagonist activity at Gs-coupled GPBAR1 (unknown origin) expressed in HEK293T cells assessed as reduction in histamine-induced inhibition of forskolin-stimulated cAMP accumulation preincubated for 10 to 15 followed by histamine addition for 10 mins and subsequent forskolin-stimulation by Glo-sensor assay. The format is functional, cell-based.

Data set [7] in a line: Apparent volume of distribution in C57BL/6J mouse serum at 20 mg/kg, po by LC-MS/MS analysis. The format is ADME, organism-based. Put shortly: (§1)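 Male C57BL/6J mice (6-8 weeks, 20 ± 5 g) fasted overnight (12-16 h) got a single 20 mg/kg oral dose as 2.5 mg/mL suspension in 1% w/v gum acacia; n=5 per time point. Serum and brain (PBS homogenate 1:6 w/v) sampled up to 24 h. Parent and demethylated metabolite quantified by LC-MS/MS after liquid-liquid extraction (C18, MRM, phenacetin internal standard; linear 0.25-200 ng/mL). Two-compartment open model fit.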

Data set [8] in a line: Cmax in C57BL/6J mouse brain at 20 mg/kg, po by LC-MS/MS analysis. The format is ADME, organism-based. Further details: dose 20 mg/kg, route oral. The conditions noted are these: in vivo. The gist of the method:
as §1

Data set [9] is described as follows: Half life in C57BL/6J mouse serum assessed as 4-(2-Amino-8-methyl-5,6,7,8-tetrahydroquinazolin-4-yl)phenol level at 20 mg/kg, po by LC-MS/MS analysis. The format is ADME, organism-based. The note with it: in vivo. The gist of the method:
as §1

Data set [10] can be described thus: Tmax in C57BL/6J mouse brain assessed as 4-(2-Amino-8-methyl-5,6,7,8-tetrahydroquinazolin-4-yl)phenol level at 20 mg/kg, po by LC-MS/MS analysis. The format is ADME, organism-based. The note with it: in vivo. Put shortly:
as §1

Data set [11] can be described thus: Half life in C57BL/6J mouse brain assessed as 4-(2-Amino-8-methyl-5,6,7,8-tetrahydroquinazolin-4-yl)phenol level at 20 mg/kg, po by LC-MS/MS analysis. The format is ADME, organism-based. The conditions noted are these: in vivo. Put shortly:
as §1

Data set [12] in a line: Protein binding in C57BL/6J mouse plasma by equilibrium dialysis method. The format is ADME, cell-free. The note with it: read-out: PPB (converted). The gist of the method:
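Plasma protein binding and unbound fraction in mouse brain tissue homogenate measured by equilibrium dialysis.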
In general terms: Equilibrium dialysis compares concentrations on both sides of a semipermeable membrane.

Data set [13] is described as follows: Drug level in C57BL/6J mouse brain at 4 hrs post-dose by equilibrium dialysis method. The format is ADME, tissue-based. The note with it: in vivo. Put shortly: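 Unbound brain level derived from brain concentration after 20 mg/kg oral dose, multiplied by unbound fraction from brain-homogenate equilibrium dialysis; given at Cmax and at 4 h.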
The test system of data set [14] is Mus musculus. As to the kind of experiment: Anti-obesity activity in high fat diet-induced obese C57BL/6J mouse model assessed as change in body weight at 20 mg/kg, po measured after 6 weeks (reference value: 3.86 +/- 0.99 g). The format is functional.
Data set [15] has as its target Voltage-gated inwardly rectifying potassium channel KCNH2 (Homo sapiens, UniProt Q12809). As to the kind of experiment: Inhibition of tracer Red binding to human ERG expressed in membranes up to 10 uM after 3 hrs by fluorescence polarization assay. A general note: Fluorescence polarisation rises when a labelled molecule tumbles more slowly, as on binding a larger partner.

Data set [16] in a line: Toxicity in lean C57BL/6J mouse assessed as change in body weight at 20 mg/kg, po measured after 6 weeks. The format is organism-based. The conditions noted are these: in vivo, 1008 h.
Data set [17] concerns Mus musculus. As to the kind of experiment: Anti-obesity activity in high fat diet-induced obese C57BL/6J mouse model assessed as reduction in body fat mass at 20 mg/kg, po measured after 6 weeks relative to control by NMR-based magnetic resonance imaging analysis. The format is functional. Further details: scale not given: the % may be the effect or the level left.
The subject of data set [18] is Mus musculus. As to the kind of experiment: Anti-obesity activity in 16 hrs fasted db/db-induced obese C57BL/6J mouse model assessed as change in blood LDL level at 20 mg/kg, po measured after 6 weeks. The format is functional, organism-based.
For data set [19], the system named is Mus musculus. Nature of the data set: Anti-obesity activity in 16 hrs fasted db/db-induced obese C57BL/6J mouse model assessed as reduction in fasting blood glucose level at 20 mg/kg, po measured after 4 weeks. The format is functional, organism-based.

Chain of D(3) dopamine receptor (Homo sapiens) (P35462 whole entry): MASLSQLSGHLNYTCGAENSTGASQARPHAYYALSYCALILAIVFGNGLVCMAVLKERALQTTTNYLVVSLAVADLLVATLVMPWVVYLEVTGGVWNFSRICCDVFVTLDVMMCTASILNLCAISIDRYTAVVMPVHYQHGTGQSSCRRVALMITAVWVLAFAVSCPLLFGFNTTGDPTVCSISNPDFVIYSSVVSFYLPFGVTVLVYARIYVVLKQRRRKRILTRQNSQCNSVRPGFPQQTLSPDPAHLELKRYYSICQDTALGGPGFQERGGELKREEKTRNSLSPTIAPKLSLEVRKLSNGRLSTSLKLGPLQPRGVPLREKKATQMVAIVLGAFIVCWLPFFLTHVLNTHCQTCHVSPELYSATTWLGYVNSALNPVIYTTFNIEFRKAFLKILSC
Chain of D(1A) dopamine receptor (Homo sapiens) (P21728 whole entry): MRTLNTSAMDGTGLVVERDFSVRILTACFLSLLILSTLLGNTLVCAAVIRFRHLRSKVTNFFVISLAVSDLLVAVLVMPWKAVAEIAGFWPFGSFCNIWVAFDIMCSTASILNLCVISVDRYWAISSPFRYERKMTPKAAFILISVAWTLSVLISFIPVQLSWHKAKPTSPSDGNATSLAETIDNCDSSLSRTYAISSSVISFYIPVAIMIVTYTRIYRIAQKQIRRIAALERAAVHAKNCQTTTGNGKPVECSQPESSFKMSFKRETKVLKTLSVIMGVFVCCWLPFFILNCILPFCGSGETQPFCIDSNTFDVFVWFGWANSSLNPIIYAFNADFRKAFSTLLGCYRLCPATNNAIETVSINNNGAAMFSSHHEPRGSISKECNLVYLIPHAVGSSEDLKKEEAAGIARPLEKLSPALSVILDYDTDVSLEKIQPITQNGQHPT
Chain of Kappa-type opioid receptor (Homo sapiens) (P41145 whole entry): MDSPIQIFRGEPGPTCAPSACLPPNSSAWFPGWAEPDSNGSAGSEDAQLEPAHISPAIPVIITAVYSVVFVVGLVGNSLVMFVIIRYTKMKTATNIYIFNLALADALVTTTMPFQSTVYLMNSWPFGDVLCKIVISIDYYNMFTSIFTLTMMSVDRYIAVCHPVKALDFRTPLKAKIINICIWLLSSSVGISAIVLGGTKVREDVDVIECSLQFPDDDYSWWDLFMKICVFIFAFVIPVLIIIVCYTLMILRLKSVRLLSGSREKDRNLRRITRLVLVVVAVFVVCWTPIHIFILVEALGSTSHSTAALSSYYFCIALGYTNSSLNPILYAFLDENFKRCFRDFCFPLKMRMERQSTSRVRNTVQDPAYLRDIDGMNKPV
Chain of D(1B) dopamine receptor (Homo sapiens) (P21918 whole entry): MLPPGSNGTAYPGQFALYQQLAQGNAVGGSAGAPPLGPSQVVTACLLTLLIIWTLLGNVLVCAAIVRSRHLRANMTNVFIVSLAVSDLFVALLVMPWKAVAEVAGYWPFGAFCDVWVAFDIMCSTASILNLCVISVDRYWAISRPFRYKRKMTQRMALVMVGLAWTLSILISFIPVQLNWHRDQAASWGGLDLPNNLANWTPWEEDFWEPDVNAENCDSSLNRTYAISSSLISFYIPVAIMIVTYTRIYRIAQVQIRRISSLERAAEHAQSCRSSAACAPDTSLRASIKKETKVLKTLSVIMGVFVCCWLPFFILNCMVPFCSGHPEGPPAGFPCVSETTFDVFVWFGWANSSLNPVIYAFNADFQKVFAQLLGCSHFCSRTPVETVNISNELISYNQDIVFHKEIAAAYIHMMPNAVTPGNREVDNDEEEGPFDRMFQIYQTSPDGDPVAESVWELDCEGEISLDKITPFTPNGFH
Chain of Voltage-gated inwardly rectifying potassium channel KCNH2 (Q12809 whole entry): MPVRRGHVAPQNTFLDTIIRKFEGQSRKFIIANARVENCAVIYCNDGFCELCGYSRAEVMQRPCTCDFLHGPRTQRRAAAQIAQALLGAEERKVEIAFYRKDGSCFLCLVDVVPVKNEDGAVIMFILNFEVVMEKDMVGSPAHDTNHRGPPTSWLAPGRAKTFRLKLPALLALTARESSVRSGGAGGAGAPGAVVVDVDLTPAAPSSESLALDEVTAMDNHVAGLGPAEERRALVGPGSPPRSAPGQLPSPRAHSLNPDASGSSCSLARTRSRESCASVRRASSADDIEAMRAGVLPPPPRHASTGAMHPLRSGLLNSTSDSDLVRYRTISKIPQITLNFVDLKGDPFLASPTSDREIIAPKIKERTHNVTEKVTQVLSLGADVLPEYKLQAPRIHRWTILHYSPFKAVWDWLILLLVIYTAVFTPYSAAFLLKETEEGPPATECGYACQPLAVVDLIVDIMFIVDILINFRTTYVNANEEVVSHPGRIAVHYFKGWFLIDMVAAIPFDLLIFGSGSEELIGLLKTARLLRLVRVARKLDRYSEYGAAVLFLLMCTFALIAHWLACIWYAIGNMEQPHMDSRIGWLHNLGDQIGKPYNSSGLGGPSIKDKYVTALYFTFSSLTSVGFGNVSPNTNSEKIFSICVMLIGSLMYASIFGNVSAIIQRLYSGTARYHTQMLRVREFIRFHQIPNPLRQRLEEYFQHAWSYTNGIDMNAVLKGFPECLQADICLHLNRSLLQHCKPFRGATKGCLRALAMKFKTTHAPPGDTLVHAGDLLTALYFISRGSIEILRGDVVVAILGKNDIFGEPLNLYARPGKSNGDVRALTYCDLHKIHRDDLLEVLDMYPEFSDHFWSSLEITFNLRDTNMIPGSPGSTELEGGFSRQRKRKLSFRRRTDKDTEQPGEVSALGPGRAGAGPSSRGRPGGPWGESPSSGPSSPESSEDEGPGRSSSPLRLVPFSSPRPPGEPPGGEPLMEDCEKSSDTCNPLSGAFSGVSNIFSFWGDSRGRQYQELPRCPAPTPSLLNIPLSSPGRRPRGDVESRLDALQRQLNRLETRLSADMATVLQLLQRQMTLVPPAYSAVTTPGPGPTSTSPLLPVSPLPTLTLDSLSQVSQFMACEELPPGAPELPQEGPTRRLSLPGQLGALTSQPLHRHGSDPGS

`COc1ccc(-c2nc(N)nc3c2CCCC3C)cc1` (racemic): the inhibition result in data set [1], in data set [3], in data set [4] and in [6] was “inactive” each time. In addition, the result (in [2]; in the data set with Mus musculus [18]) was inactive. For the same molecule, in data set [5], the INH was > 10 µM. In addition, the Vd/F (in general, the volume of distribution divided by bioavailability) in data set [7] was determined as 28.5 L/kg. In addition, in [8], the peak level (Cmax) was 323 ng/g. The t1/2 in data set [9] came out at 2.1 h; in [11], 1.2 h. For the same molecule, the time of peak concentration (Tmax) (as a rule, the time from dosing to the highest level) in data set [10] stood at 0.5 h. In data set [12], the fraction unbound is 0.0424. For the same molecule, the Drug uptake in [13] is on record as 20.8 nM. The values for the Activity (in the data set with Mus musculus [14]; in data set [16]; with Mus musculus [17]) were 0.8 g, “Non-Toxic” and 27.1%, respectively. For the same molecule, the “inhibition (INH)” value in data set [15] was “Not Active”. In the data set with Mus musculus [19], the outcome was Active.
